Most compounds without a hit are left out; they make up all but 4.8% or so of the library.
CSC inhib = cancer stem cell inhibition; cancer stem cell-like cells viability, luminescence; inhibition, % at 7.5 µM; AID 2717; hit rate 1.1% among 300,000; in the data active means inhibition above about 75%; tested in HMLE shEcad cells
Beta apoptosis = beta cell apoptosis inhibition; hit rate 0.8% among 300,000; protection from apoptosis, % (test concentration not listed); INS-1E cytokine-induced death, ATP luminescence, 48 h; percent of positive-control rescue, neutral wells zero;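 active means Every replicate reaches about 75%, or at least half do and their mean reaches it too, limit read from the data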;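 further: higher means more ATP so stronger rescue from cytokine killing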
WT yeast gro inh = growth inhibition of WT yeast, mitochondrial fusion screen | mitochondrial fusion phenotypic screen, WT strain | inhibition, % at 10 µM | hit rate 2.1% among 190,000 | AID 1362; in the data active means inhibition above about 58%; tested in S. cerevisiae
Efflux pump mplx = inhibitors of Candida antifungal efflux pumps expressed in yeast | AID 485275 | S. cerevisiae Candida pump triplex, Nile Red efflux | hit rate 0.44% among 330,000 | inhibition, % at 10 µM;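 active means plate passing quality check with inhibition over a set limit, or well fluorescence over plate mean plus 4 SD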;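 further: Nile Red retained in pooled yeast measured as flow cytometry median fluorescence; higher means more Nile Red kept so more efflux inhibition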
T cruzi inh = T. cruzi replication inhibition; T. cruzi beta-gal in NIH3T3, luminescence, 90 h; inhibition, % (no concentration beside the values); hit rate 1.4% among 300,000; AID 1885;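 active means mean inhibition across valid replicates above about 55%, limit read from the data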;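 further: signal also drops with host cell toxicity which is not excluded here; higher percent means less beta-gal luminescence so fewer parasites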
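compound dosing = single 50 nL compound addition per well in DMSO | material = NIH/3T3 host cells with β-galactosidase reporter T. cruzi | input = 5,000 host fibroblasts per well | timing = ≥90 h infection period, 3 h prior cell attachment | read-out basis = percent inhibition of parasite-derived β-gal signal | detection = GalScreen β-gal luminescence, detergent lysis, 60 min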
Mot1-301 SUMO = inhibitors of SUMOylation pathway: yeast Mot1-301 growth rescue. S. cerevisiae Mot1-301 growth rescue, ATP luminescence, 38.5C; percent above DMSO median, 100 means doubled. growth rescue, % at 18.8 µM. hit rate 1% among 320,000. AID 2716;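 active means every valid replicate shows activation above 250% relative to neutral control wells; inactive means the rest, any valid replicate at or below 250%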
Yeast cmpd fluor = flagged as fluorescent in efflux inhibitor counter-screen | shares compounds with Efflux pump mplx | S. cerevisiae AD/pABC3, compound fluorescence, flow cytometry | fluorescence ratio to DMSO, % at 10 µM | hit rate 4% among 1,700 | AID 588517;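 active means fluorescence ratio to DMSO above its plate's cutoff, the plate mean ratio plus 5 SD, cut at about 210% in these data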;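 further: unstained yeast with no Nile Red so the signal is compound autofluorescence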
Mdr1 pump inh = inhibitors of Candida albicans Mdr1 efflux pump. inhibition, % at 10 µM. hit rate 1% among 1,700. AID 588518. S. cerevisiae AD/CaMDR1, Nile Red efflux, flow cytometry. shares compounds with Efflux pump mplx; in the data active means inhibition above about 26%;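 further: higher means more Nile Red retained so more efflux inhibition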
Cdr2 pump inh = blocks the Candida albicans Cdr2 efflux pump in yeast | shares compounds with Efflux pump mplx | hit rate 4% among 1,700 | Nile Red retention ratio vs DMSO, % at 10 µM | S. cerevisiae AD/CaCDR2, Nile Red retention, flow cytometry; in the data active means Nile Red retention ratio vs DMSO above about 190%;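 further: higher ratio means more blocking of Cdr2 efflux of the dye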
Cdr1 pump inh = Candida Cdr1 efflux pump inhibition; hit rate 1% among 1,700; S. cerevisiae AD/CaCDR1, Nile Red efflux, flow cytometry; inhibition, % at 10 µM; shares compounds with Efflux pump mplx;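 active means inhibition above the screen-wide mean plus twice its standard deviation, cut at about 32% in these data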
A number is an active result; i = inactive; ? = inconclusive; nt = no result shown; + = active, no number.

SMILES	CSC inhib	Beta apoptosis	WT yeast gro inh	Efflux pump mplx	T cruzi inh	Mot1-301 SUMO	Yeast cmpd fluor	Mdr1 pump inh	Cdr2 pump inh	Cdr1 pump inh
CC(C)CC(C(=O)OCC(=O)Nc1cccc(Cl)c1)N1C(=O)C2CC=CCC2C1=O (stereo not given)	i	i	i	2.7	i	i	i	i	i	i
CCCSc1nc(C)c(-c2csc(C(C#N)=C3CCCC3)n2)cc1C#N	i	i	i	0.9	i	i	i	i	i	i
COC(=O)C1=CN(c2ccc(F)cc2)C=C(C(=O)OC)C1c1ccc([N+](=O)[O-])cc1	i	i	nt	i	?	i	nt	nt	nt	nt
CCOc1ccc(/C=N/NC(=O)c2nnn(-c3nonc3N)c2COc2ccc(F)cc2)cc1	i	i	nt	i	i	i	i	i	i	i
Cc1ccc(S(=O)(=O)/C=C/c2ccccc2)cc1	i	i	i	i	i	i	nt	nt	nt	nt
CCN(CC)c1ccc(/C=N/NC(=S)NCc2ccccc2)cc1	i	nt	i	i	i	i	nt	nt	nt	nt
CCCN1CCN(CCCNC(=S)Nc2ccc(OC)cc2)CC1	i	i	i	i	i	i	nt	nt	nt	nt
C/C(=N\Nc1nc(N)cc(Cl)n1)c1ccc(F)cc1	i	i	i	0.5	i	i	i	i	i	i
CCOc1ccc2[nH]c3c(NCC(C)C)ncnc3c2c1	i	i	nt	i	i	i	nt	nt	nt	nt
Cc1ccc(OCC(=O)Nc2cnn(CCCC(=O)O)c2)c([N+](=O)[O-])c1	i	i	i	3.9	i	i	i	i	i	i
CN(CC(=O)Nc1ccccc1Br)C(=O)c1ccc2c(=O)n3c(nc2c1)CCC3	i	i	nt	i	nt	i	nt	nt	nt	nt
COc1ccc(NC2CC(=O)N(c3cc([N+](=O)[O-])ccc3C)C2=O)cc1 (stereo not given)	i	i	i	1.1	i	i	i	i	i	i
O=C(Cc1ccccc1)NC(NC(=S)Nc1cc(Cl)ccc1Cl)C(Cl)(Cl)Cl (stereo not given)	i	i	i	i	i	i	nt	nt	nt	nt
COc1ccc(NC(=S)NC(NC(=O)CCl)C(Cl)(Cl)Cl)c([N+](=O)[O-])c1 (stereo not given)	i	i	i	i	i	i	nt	nt	nt	nt
CCN(CC)c1nc(-c2ccccc2)nc2ccccc12	i	i	nt	i	i	i	nt	nt	nt	nt
CCOc1ccc(NC(=O)Cc2ccc(S(=O)(=O)N3CCCCC3)cc2)cc1OCC	i	i	nt	i	nt	i	nt	nt	nt	nt
Cc1ccc(-c2nc3s/c(=C\c4ccco4)c(=O)n3n2)cc1	i	i	i	0.8	i	i	i	i	i	i
COc1ccc(CCn2c(=N)c(C(=O)NCc3ccco3)cc3c(=O)n4ccccc4nc32)cc1	i	nt	i	1.3	i	i	i	i	i	i
O=C1CC(c2ccco2)Cc2nc(N3CCc4ccccc4C3)ncc21 (stereo not given)	i	i	i	i	i	i	nt	nt	nt	nt
CN1CCN(C(=O)/C=C/c2ccc([N+](=O)[O-])cc2)CC1	i	i	i	12	i	i	i	i	i	i
O=C(Nc1ccc(OCC(F)(F)C(F)F)c(C(F)(F)F)c1)c1ccccc1	i	i	nt	i	i	i	nt	nt	nt	nt
CN(NC(=O)c1ccco1)c1nc2ccccc2nc1C(F)(F)F	i	i	i	i	i	i	nt	nt	nt	nt
CCn1ncc([N+](=O)[O-])c1C(=O)N1CCc2ccccc2C1	i	i	nt	i	i	i	nt	nt	nt	nt
Cc1ccccc1SCC(=O)Nc1cc(S(=O)(=O)N2CCOCC2)ccc1N1CCOCC1	i	i	nt	0.8	i	i	i	i	i	i
O=C(CN1CCN(Cc2cccc(F)c2)CC1)Nc1ccccc1F	i	nt	nt	i	i	i	nt	nt	nt	nt
SMILES	CSC inhib	Beta apoptosis	WT yeast gro inh	Efflux pump mplx	T cruzi inh	Mot1-301 SUMO	Yeast cmpd fluor	Mdr1 pump inh	Cdr2 pump inh	Cdr1 pump inh
COc1ccc(OC)c(N(CC(=O)N2CCOCC2)S(C)(=O)=O)c1	i	i	nt	i	i	i	nt	nt	nt	nt
O=C(c1ccccc1)N(Cc1ccc(F)cc1)Cc1nc2ccccc2c(=O)[nH]1	i	i	i	i	i	i	nt	nt	nt	nt
CC(=O)Nc1ccc(S(=O)(=O)/N=C2\C(=O)c3ccccc3C([O-])=C2n2cc[n+](-c3ccccn3)c2)cc1	i	i	nt	i	i	i	nt	nt	nt	nt
CCN1/C(=C/c2ccc3cc(C)ccc3[n+]2CC)Sc2ccc3sccc3c21	i	140	nt	3.6	60	i	+	i	i	i
O=C(c1ccc(Cl)cc1)[C@@H]1[C@@H]2C(=O)N(c3ccc(Cl)cc3)C(=O)[C@@H]2C2c3ccccc3C=NN21 (stereo not given in full)	i	i	i	0.6	i	i	i	i	i	i
COc1ccc(/C=N\NC(=O)c2ccccc2OC)cc1COc1c(F)c(F)c(F)c(F)c1F	i	i	nt	9.2	i	i	i	i	i	i
CCOc1cc2[nH]c(=S)n(Cc3ccc(C(=O)O)cc3)c(=O)c2cc1OCC	i	i	nt	i	i	i	nt	nt	nt	nt
COC(=O)c1c(NC(=O)c2ccco2)sc2c1CCN(C(C)=O)C2	i	nt	nt	1.1	i	i	i	i	i	i
CCOC(=O)c1c(C)[nH]c(C(=O)Nc2cc(OCC)c(N3CCOCC3)cc2OCC)c1C	nt	i	nt	i	nt	i	nt	nt	nt	nt
O=C1/C(=C/c2ccccn2)COc2ccccc21	i	i	i	i	i	i	nt	nt	nt	nt
Cc1ccc(C)c(OCc2cc(C(=O)N3CCNC(=O)C3)no2)c1	i	i	nt	i	i	i	i	i	i	i
CCC1Oc2ccccc2N(CC(=O)NC2CCCC2)C1=O (stereo not given)	i	i	nt	i	i	i	nt	nt	nt	nt
Cc1ccc(-n2c(-c3ccc(Br)cc3)c[n+]3c2CCc2ccc4cccnc4c2-3)cc1	i	133	i	1.1	60	i	i	i	+	i
Cc1ccc(S(=O)(=O)c2cc3c(=O)n4ccccc4nc3n(CCc3ccccc3)c2=N)cc1	i	nt	nt	0.4	i	i	i	i	i	i
CC(C)OC(=O)c1sc2nc(-c3ccccc3)ccc2c1N	i	i	i	i	i	i	nt	nt	nt	nt
O=C(CSc1ccc2nnc(-c3cccnc3)n2n1)Nc1ccccc1	i	i	nt	i	i	i	nt	nt	nt	nt
CCOc1ccc(NC(=O)CSc2ncn[nH]2)c([N+](=O)[O-])c1	i	i	i	18.0	i	i	i	i	i	i
COc1ccc(C(C(=O)NC2CCCC2)N(Cc2ccc(C)cc2)C(=O)c2ccn[nH]2)cc1OC (stereo not given)	nt	nt	i	i	i	i	nt	nt	nt	nt
CCOc1ccccc1NC(=S)NC1CC2CCC1C2 (stereo not given)	i	i	nt	1.1	i	i	i	i	i	i
Cc1nc2ccccc2n2c(O)c(CC(=O)O)cc12	i	i	i	0.5	i	i	i	i	i	i
Oc1c(C(c2ccccn2)N2CCC(Cc3ccccc3)CC2)cc(Cl)c2cccnc12 (stereo not given)	nt	i	i	53	i	i	i	i	i	i

High-throughput results (PubChem)
